These results are taken from ChEMBL document CHEMBL3868583, “6-Aryl substituted 4-(4-cyanomethyl) phenylamino quinazolines as a new class of isoform-selective PI3K-alpha inhibitors” (Eur J Med Chem, 2016).

A short description of data set [1]: Cytotoxicity against human PC3 cells assessed as cell growth inhibition after 24 hrs by MTT assay. The format is functional. The conditions noted are these: PC-3, 24 h.
For data set [2], the system named is PC-3. The experiment in a line: Induction of cell cycle arrest in human PC3 cells assessed as accumulation at G1 phase at 20 uM after 24 hrs by propidium iodide-staining based FACS analysis (reference value: 39 %). It is filed as functional. Summed up:
(§1)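 MCF-7 or PC-3 cells treated at indicated concentrations for 24 h, pelleted, PBS-washed, fixed in ice-cold 70% ethanol overnight at 4 °C. RNase 0.2 mg/mL 1 h at 37 °C, propidium iodide 10 µg/mL 30 min dark. 10,000 events (FL2-A vs FL2-W) by flow cytometry; fractions in apoptosis/sub-G1, G1, S, G2-M.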

In data set [3] the test system is Mus musculus. Kind of data set: Toxicity in Swiss mouse implanted with Swiss mouse EAC cells assessed as body weight at 70 mg/kg, ip administered for 1 to 9 days measured on day 1 (reference value: 22.8 g). It is filed as organism-based, Ehrlich. The settings on record: in vivo.
Data set [4] deals with Phosphatidylinositol 4,5-bisphosphate 3-kinase catalytic subunit beta isoform (Homo sapiens, UniProt P42338). Kind of data set: Inhibition of PI3Kbeta (unknown origin) using diC8 PIP2 as substrate up to 20 uM after 60 mins by ADP-glo assay. (ADP-Glo first removes unused ATP, then detects ADP through luciferase.)
Data set [5] has as its system Mus musculus. Kind of data set: Toxicity in Swiss mouse implanted with Swiss mouse EAC cells assessed as body weight at 70 mg/kg, ip administered for 1 to 9 days measured on day 12 (reference value: 28.4 g). The format is organism-based, Ehrlich. The settings on record: in vivo.
Data set [6] deals with PC-3. Kind of data set: Induction of cell cycle arrest in human PC3 cells assessed as accumulation at S phase at 10 uM after 24 hrs by propidium iodide-staining based FACS analysis (reference value: 44 %). It is filed as functional. Summed up:
as §1
For orientation: Flow cytometry measures light scatter and fluorescence of single cells or particles in a stream.

The test system of data set [7] is PC-3. Kind of data set: Induction of apoptosis in human PC3 cells assessed as loss of mitochondrial membrane potential at 10 uM after 24 hrs by rhodamine-123-staining based FACS analysis (reference value: 5 % ). The format is functional. The gist of the method: (§2)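 Cells (MCF-7 or PC-3) exposed to indicated concentrations for 24 h; rhodamine-123 (5 µM) added 1 h before end. Cells collected, PBS-washed; fluorescence of 10,000 events read in FL-1 by flow cytometry, loss of mitochondrial potential scored as decreased intensity.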

Data set [8] concerns Mus musculus. Kind of data set: Toxicity in Swiss mouse implanted with Swiss mouse EAC cells assessed as body weight at 70 mg/kg, ip administered for 1 to 9 days measured on day 5 (reference value: 26.2 g). The format is organism-based, Ehrlich. The settings on record: in vivo.
For data set [9], the system named is PC-3. Kind of data set: Induction of apoptosis in human PC3 cells assessed as loss of mitochondrial membrane potential at 20 uM after 24 hrs by rhodamine-123-staining based FACS analysis (reference value: 5 % ). It is filed as functional. Summed up:
as §2

A short description of data set [10]: Downregulation of PI3Kdelta expression in human PC3 cells at 30 uM by Western blot analysis. The format is functional, cell-based. The settings on record: PC-3. Summed up:
(§3)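 MCF-7 or PC-3 cells (2 × 10^6) treated with compound, lysed (1 × 10^6 cells) in cold NP-40 buffer with protease inhibitors 30 min on ice, 12,000 g 10 min 4 °C. 50 µg protein per lane on SDS-PAGE, PVDF transfer, 5% milk block, primary antibody 2 h, HRP secondary 1 h, ECL on film; β-actin internal control.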

Data set [11] is described as follows: Anticancer activity against Swiss mouse EAC cells implanted in Swiss mouse assessed as tumor growth inhibition at 70 mg/kg, ip administered for 1 to 9 days measured on day 12 relative to control. The settings on record: Ehrlich, read-out: TGI. It is filed as functional. The gist of the method: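 Swiss mice given 1 × 10^7 EAC cells i.p. on day 0, randomized next day (treated n=7, control n=10). Compound given i.p. days 1-9; saline control (0.2 ml i.p.), 5-fluorouracil 20 mg/kg i.p. reference. Sacrificed day 12; ascitic fluid collected; % TGI from total peritoneal tumor cell count versus control.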

Data set [12] has as its system PC-3. The experiment in a line: Induction of cell cycle arrest in human PC3 cells assessed as accumulation at G2 phase at 30 uM after 24 hrs by propidium iodide-staining based FACS analysis (reference value: 17 %). It is filed as functional. The gist of the method:
as §1

Data set [13] deals with PC-3. The experiment in a line: Induction of apoptosis in human PC3 cells assessed as loss of mitochondrial membrane potential at 30 uM after 24 hrs by rhodamine-123-staining based FACS analysis (reference value: 5 % ). The format is functional. The gist of the method:
as §2

The subject of data set [14] is PC-3. Kind of data set: Induction of cell cycle arrest in human PC3 cells assessed as apoptotic cells at 10 uM after 24 hrs by propidium iodide-staining based FACS analysis (reference value: 2 %). The format is functional. Summed up:
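PC-3 cells exposed 24 h at indicated concentrations, pelleted, fixed overnight in ice-cold 70% ethanol at 4 °C, RNase 0.2 mg/mL at 37 °C 1 h, propidium iodide 10 µg/mL 30 min in dark; 10,000 events acquired (FL2-A vs FL2-W); DNA histograms modelled for apoptotic (sub-G1), G1, S and G2-M fractions.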

The test system of data set [15] is MCF7. The experiment in a line: Induction of apoptosis in human MCF7 cells assessed as loss of mitochondrial membrane potential at 20 uM after 24 hrs by rhodamine-123-staining based FACS analysis (reference value: 7 % ). The format is functional. Summed up:
as §2

The nature of data set [16]: Downregulation of PI3Kbeta expression in human MCF7 cells at 30 uM by Western blot analysis. It is filed as functional, cell-based. Summed up:
as §3
(In western blotting, separated proteins are transferred to a membrane and probed.)

Data set [17] concerns MCF7. Kind of data set: Induction of cell cycle arrest in human MCF7 cells assessed as accumulation at S phase at 10 uM after 24 hrs by propidium iodide-staining based FACS analysis (reference value: 30 %). It is filed as functional. Summed up:
as §1

For data set [18], the system named is MCF7. The experiment in a line: Induction of apoptosis in human MCF7 cells assessed as loss of mitochondrial membrane potential at 10 uM after 24 hrs by rhodamine-123-staining based FACS analysis (reference value: 7 % ). The format is functional. The gist of the method: as §2
The subject of data set [19] is Mus musculus. Kind of data set: Toxicity in Swiss mouse implanted with Swiss mouse EAT cells assessed as body weight at 15 mg/kg, ip administered for 1 to 9 days measured on day 5 (reference value: 22.6 g). The conditions noted are these: in vivo. It is filed as organism-based.
Data set [20] can be described thus: Anticancer activity against Swiss mouse EAT cells implanted in Swiss mouse assessed as tumor growth inhibition at 25 mg/kg, ip administered for 1 to 9 days measured on day 13 relative to control. It is filed as functional. The settings on record: read-out: TGI. The gist of the method: (§4)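 Solid tumor: 1 × 10^7 EAC cells (harvested from 8-10 day ascitic Swiss mice) injected intramuscularly into right thigh of male Swiss mice, day 0; randomized next day (n=7 treated, 10 control). Dosing i.p. days 1-9; saline 0.2 ml control, 5-FU 22 mg/kg reference.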

Data set [21] in a line: Anticancer activity against Swiss mouse EAT cells implanted in Swiss mouse assessed as tumor growth inhibition at 15 mg/kg, ip administered for 1 to 9 days measured on day 13 relative to control. The format is functional. The settings on record: read-out: TGI. Summed up: as §4
The subject of data set [22] is Mus musculus. Kind of data set: Toxicity in Swiss mouse implanted with Swiss mouse EAC cells assessed as body weight at 25 mg/kg, ip administered for 1 to 9 days measured on day 9 (reference value: 27.7 g). The format is organism-based, Ehrlich. The conditions noted are these: in vivo.
The subject of data set [23] is MCF7. Kind of data set: Induction of cell cycle arrest in human MCF7 cells assessed as apoptotic cells at 10 uM after 24 hrs by propidium iodide-staining based FACS analysis (reference value: 8 %). It is filed as functional. The gist of the method:
as §1

Data set [24] has as its system MCF7. Kind of data set: Induction of apoptosis in human MCF7 cells assessed as loss of mitochondrial membrane potential at 30 uM after 24 hrs by rhodamine-123-staining based FACS analysis (reference value: 7 % ). It is filed as functional. Summed up:
as §2

The subject of data set [25] is Mus musculus. The experiment in a line: Toxicity in Swiss mouse implanted with Swiss mouse EAC cells assessed as body weight at 25 mg/kg, ip administered for 1 to 9 days measured on day 12 (reference value: 28.4 g). It is filed as organism-based, Ehrlich. The settings on record: in vivo.

Sequence of Phosphatidylinositol 4,5-bisphosphate 3-kinase catalytic subunit beta isoform (P42338 whole entry, looked up, canonical isoform): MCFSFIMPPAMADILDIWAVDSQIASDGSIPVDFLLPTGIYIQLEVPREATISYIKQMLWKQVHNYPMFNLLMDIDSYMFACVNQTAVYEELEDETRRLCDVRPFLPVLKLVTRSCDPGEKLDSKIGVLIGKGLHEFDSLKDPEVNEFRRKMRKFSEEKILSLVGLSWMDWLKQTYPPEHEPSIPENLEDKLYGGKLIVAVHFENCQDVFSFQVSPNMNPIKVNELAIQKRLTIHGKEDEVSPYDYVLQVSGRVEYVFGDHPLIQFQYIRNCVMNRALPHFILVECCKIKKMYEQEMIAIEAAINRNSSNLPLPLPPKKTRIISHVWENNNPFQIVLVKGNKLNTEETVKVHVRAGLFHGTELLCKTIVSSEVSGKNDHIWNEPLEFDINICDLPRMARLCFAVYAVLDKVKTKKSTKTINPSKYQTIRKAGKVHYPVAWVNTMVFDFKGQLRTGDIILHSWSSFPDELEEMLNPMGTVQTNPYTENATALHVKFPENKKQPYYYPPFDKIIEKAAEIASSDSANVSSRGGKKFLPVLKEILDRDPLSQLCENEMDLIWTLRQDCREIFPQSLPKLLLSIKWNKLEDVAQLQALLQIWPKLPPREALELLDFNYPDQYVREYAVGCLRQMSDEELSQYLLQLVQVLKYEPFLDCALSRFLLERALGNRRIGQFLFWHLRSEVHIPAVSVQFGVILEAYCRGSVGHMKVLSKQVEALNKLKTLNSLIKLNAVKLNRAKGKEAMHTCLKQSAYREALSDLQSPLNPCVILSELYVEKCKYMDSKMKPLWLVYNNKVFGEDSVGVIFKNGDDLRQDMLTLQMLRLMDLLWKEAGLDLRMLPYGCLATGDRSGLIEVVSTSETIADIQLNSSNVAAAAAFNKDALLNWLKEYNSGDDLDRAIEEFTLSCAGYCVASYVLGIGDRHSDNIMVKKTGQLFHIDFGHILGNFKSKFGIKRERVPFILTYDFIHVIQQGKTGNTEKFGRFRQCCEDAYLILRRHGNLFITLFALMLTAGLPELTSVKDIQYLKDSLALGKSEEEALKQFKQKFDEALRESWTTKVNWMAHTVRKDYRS

The GI50 is the concentration giving 50% growth inhibition. By inhibition is commonly meant how much of the control response was suppressed. For `N#CCc1ccc(Nc2ncnc3ccc(-c4cncc5ccccc45)cc23)cc1`, in data set [1], the GI50 turned out to be 28 µM. The Activity in the data set on PC-3 [2] was determined as 65%; in the data set with Mus musculus [3] it was 21.42 g; with Mus musculus [5], 24.33 g; with PC-3 [6], 56%; in the data set on PC-3 [7] it was 8%; in the data set with Mus musculus [8], 23 g. Moreover, the Activity in the data set with PC-3 [9] turned out to be 14%; in data set [10], 32%; in the data set on PC-3 [12] it was 12%; in the data set with PC-3 [13], 18%; in the data set with PC-3 [14], 4%. The compound also had an inhibition in [4] of 0%. Besides, in data set [11], the inhibition in vivo at 70 mg/kg amounted to 25.8%.

Consider `N#CCc1ccc(Nc2ncnc3ccc(-c4ccc5[nH]ccc5c4)cc23)cc1`, for which the Activity with MCF7 [15] amounted to 15%; in data set [16], 4%; with MCF7 [17], 40%; with MCF7 [18], 12%; in the data set with Mus musculus [19] it was 20 g; in the data set with Mus musculus [22], 22.57 g. The Activity in the data set on MCF7 [23] is 7%; in the data set with MCF7 [24] it was 20%; in the data set on Mus musculus [25], 23.8 g. In addition, in [20], the inhibition in vivo at 25 mg/kg is 36.5%. In addition, the inhibition in vivo at 15 mg/kg in [21] was found to be 34.3%.
